Data: ChEMBL document CHEMBL5154635, “Expedited Approach toward the Rational Design of Noncovalent SARS-CoV-2 Main Protease Inhibitors” (J Med Chem, 2022)
pEC50, pIC50, pKd: −log10 of the molar value.

Assays:
[1] = Cytotoxicity against African green monkey Vero E6 cells assessed as cell viability incubated for 5 days by neutral red uptake based microplate reader method; type: toxicity, Vero C1008; conditions: chlorocebus sabaeus, time 5 day
Summary of the method: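 Vero E6 cells seeded and grown for 24 h, then washed. Serial compound dilutions added in serum-free medium for 5 days at 37 °C. Neutral red (40 μg/mL) taken up for 2–4 h, with absorbance read at 540 nm. CC50 from variable-slope dose-response fit.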

SARS-CoV-2 = assay: Antiviral activity against SARS-Cov-2 USA-WA1/2020 isolate infected in African green monkey Vero E6 cells measured after 48 hrs of postinfection by immunofluorescence assay; type: functional, organism-based; conditions: Severe acute respiratory syndrome coronavirus 2, USA-WA1/2020, Vero C1008, 48 h
[2] = target: T1, Replicase polyprotein 1ab (Severe acute respiratory syndrome coronavirus 2, UniProt P0DTD1); assay: Non-covalent inhibition of SARS-Cov-2 -Mpro incubated for 30 mins using FRET substrate measured for 1 hr by FRET-based enzymatic assay
[3] = Covalent inhibition of MERS-CoV -Mpro incubated for 30 mins using FRET substrate measured for 1 hr by FRET-based enzymatic assay; set-up: species or system Middle East respiratory syndrome-related coronavirus
[4] = Covalent inhibition of HCoV-OC43 -Mpro incubated for 30 mins using FRET substrate measured for 1 hr by FRET-based enzymatic assay; set-up: species or system unidentified human coronavirus
[5] = Covalent inhibition of Enterovirus-A17 3Cpro incubated for 30 mins using FRET substrate measured for 1 hr by FRET-based enzymatic assay
Summary of the method: (§1)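 Reaction started with the corresponding peptide FRET substrate (final 10 μM) and read at ex 360/em 460 nm at 30 °C for 1 h. Initial velocity taken by linear regression over the first 15 min.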

[6] = Covalent inhibition of Enterovirus-D68 3Cpro incubated for 30 mins using FRET substrate measured for 1 hr by FRET-based enzymatic assay; summary of the method: as §1
[7] = Covalent inhibition of Enterovirus-A17 2Apro incubated for 30 mins using FRET substrate measured for 1 hr by FRET-based enzymatic assay; summary of the method: as §1
[8] = Covalent inhibition of Enterovirus-D68 2Apro incubated for 30 mins using FRET substrate measured for 1 hr by FRET-based enzymatic assay; summary of the method: as §1
[9] = target: T2, Calpain-1 catalytic subunit (Homo sapiens, UniProt P07384); assay: Covalent inhibition of Calpain 1 (unknown origin) incubated for 1 hr by FRET-based enzymatic assay
T2 sequence (P07384 whole entry): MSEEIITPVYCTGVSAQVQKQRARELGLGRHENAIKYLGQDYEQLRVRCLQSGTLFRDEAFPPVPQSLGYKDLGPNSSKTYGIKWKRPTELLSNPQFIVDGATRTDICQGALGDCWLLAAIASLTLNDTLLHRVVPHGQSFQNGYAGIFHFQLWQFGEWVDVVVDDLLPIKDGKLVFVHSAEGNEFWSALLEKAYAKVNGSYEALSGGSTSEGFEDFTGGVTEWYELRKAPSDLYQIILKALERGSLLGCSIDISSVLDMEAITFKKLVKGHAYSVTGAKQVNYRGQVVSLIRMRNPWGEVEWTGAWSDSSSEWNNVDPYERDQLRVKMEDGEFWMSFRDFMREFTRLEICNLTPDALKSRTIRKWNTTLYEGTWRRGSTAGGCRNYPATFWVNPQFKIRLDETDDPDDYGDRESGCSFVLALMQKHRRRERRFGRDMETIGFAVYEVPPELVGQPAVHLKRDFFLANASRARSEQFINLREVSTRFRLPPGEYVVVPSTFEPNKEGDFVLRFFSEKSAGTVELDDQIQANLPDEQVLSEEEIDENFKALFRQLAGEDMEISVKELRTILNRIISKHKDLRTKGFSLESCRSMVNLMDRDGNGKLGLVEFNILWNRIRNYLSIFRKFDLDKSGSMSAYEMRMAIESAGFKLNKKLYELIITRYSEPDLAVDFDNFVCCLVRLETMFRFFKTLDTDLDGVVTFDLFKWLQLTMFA
Summary of the method: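 Calpain 1 in buffer of 50 mM HEPES, 50 mM NaCl, 10 mM DTT and 5 mM CaCl2 (pH 7.5), with test compound at serial concentrations. The reaction is started with N-succinyl-Leu-Leu-Val-Tyr-AMC (4 mM stock). Fluorescence (ex 360, em 460 nm) is read for 1 h at 30 °C.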

Procathepsin L [10] = target: T3, Procathepsin L (Homo sapiens, UniProt P07711); assay: Covalent inhibition of Cathepsin L (unknown origin) incubated for 30 mins using FRET substrate measured for 1 hr by FRET-based enzymatic assay
T3 sequence (P07711 whole entry): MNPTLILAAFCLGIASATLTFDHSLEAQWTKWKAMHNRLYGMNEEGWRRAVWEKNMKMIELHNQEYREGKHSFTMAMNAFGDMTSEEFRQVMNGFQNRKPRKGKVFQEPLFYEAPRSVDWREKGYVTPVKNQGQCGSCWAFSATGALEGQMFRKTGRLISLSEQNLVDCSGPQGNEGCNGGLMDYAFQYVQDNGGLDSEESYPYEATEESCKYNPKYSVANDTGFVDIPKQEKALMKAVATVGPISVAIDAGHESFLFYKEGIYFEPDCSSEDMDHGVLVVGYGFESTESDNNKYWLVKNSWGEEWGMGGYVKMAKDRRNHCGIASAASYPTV

[11] = Covalent inhibition of SARS-Cov -Mpro incubated for 30 mins using FRET substrate measured for 1 hr by FRET-based enzymatic assay; set-up: species or system Severe acute respiratory syndrome-related coronavirus
[12] = Selectivity Index, ratio of CC50 for african green monkey vero E6 cells to EC50 for antiviral activity against SARS-Cov-2 USA-WA1/2020 isolate infected in African green monkey Vero E6 cells; type: toxicity, Vero C1008; conditions: read-out: Ratio CC50/EC50
[13] = Non-covalent inhibition of SARS-Cov -Mpro incubated for 30 mins using FRET substrate measured for 1 hr by FRET-based enzymatic assay; set-up: species or system Severe acute respiratory syndrome-related coronavirus
[14] = target: T1, Replicase polyprotein 1ab; assay: Non-covalent inhibition of SARS-Cov-2 PLpro incubated for 30 mins using FRET substrate measured for 1 hr by FRET-based enzymatic assay
[15] = target: T2, Calpain-1 catalytic subunit; assay: Non-covalent inhibition of Calpain 1 (unknown origin) incubated for 1 hr by FRET-based enzymatic assay
Summary of the method: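 Calpain 1 in 50 mM HEPES, 50 mM NaCl, 10 mM DTT, 5 mM CaCl2, pH 7.5. Reaction started with N-succinyl-Leu-Leu-Val-Tyr-AMC (4 mM stock).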

Procathepsin L [16] = target: T3, Procathepsin L; assay: Non-covalent inhibition of Cathepsin L (unknown origin) incubated for 30 mins using FRET substrate measured for 1 hr by FRET-based enzymatic assay
Summary of the method: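 Cathepsin L activated for 30 min at 30 °C in 20 mM sodium acetate, 1 mM EDTA, 5 mM DTT, pH 5.5. 300 pM enzyme preincubated with compound for 30 min at 30 °C.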

[17] = target: T1, Replicase polyprotein 1ab; assay: Stabilization in SARS-CoV-2 MPro assessed as binding constant incubated for 30 mins in presence of DTT by thermal shift binding assay
Summary of the method: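 3 μM SARS-CoV-2 Mpro in Mpro reaction buffer with 4 mM DTT, incubated with varying compound concentrations for 30 min at 30 °C. SYPRO orange added and melt run from 20 to 90 °C at 0.05 °C/s. Tm plotted against concentration and fitted to one-site binding to give apparent Kd.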

CC(C)(C)NC(=O)C(c1cccnc1)N(C(=O)c1ccco1)c1ccc(C(C)(C)C)cc1 (centres undefined)
CC50 at 120 h [1]: > 125 µM | pEC50 (SARS-CoV-2): < 4.70

CC(C)(C)NC(=O)C(c1cnccn1)N(C(=O)c1ccco1)c1ccc(C(C)(C)C)cc1 (centres undefined)
CC50 at 120 h [1]: 138 µM

CC(C)(C)NC(=O)C(c1c[nH]cn1)N(C(=O)c1ccco1)c1ccc(C(C)(C)C)cc1 (centres undefined)
pIC50 [2]: < 4.70

CC(C)C[C@H](NC(=O)OCc1ccccc1)C(=O)N[C@@H](C[C@@H]1CCNC1=O)C(O)S(=O)(=O)O (some centres undefined)
pEC50 (SARS-CoV-2): 5.82 | pIC50 [3]: ≥ 6.80 | pIC50 [4]: ≥ 6.80 | pIC50 [5]: ≥ 6.80 | pIC50 [6]: ≥ 6.80 | pIC50 [7]: < 4.30 | pIC50 [8]: < 4.30 | pIC50 [9]: ≥ 7.13 | pIC50 (Procathepsin L [10]): ≥ 7.13 | pIC50 [11]: ≥ 6.80

CC(C)(C)NC(=O)C(c1cncnc1)N(C(=O)c1ccco1)c1ccc(C(C)(C)C)cc1 (centres undefined)
pIC50 [2]: < 4.70

C[C@H](NC(=O)C(c1cccnc1)N(C(=O)c1ccco1)c1ccc(-c2cccs2)cc1)c1ccccc1 (some centres undefined)
pIC50 [2]: 6.25 | CC50 at 120 h [1]: 89.6 µM

O=C(NC1CCCC1)C(c1cccnc1)N(C(=O)c1ccco1)c1ccc(-c2ccccc2)cc1 (centres undefined)
pIC50 [2]: 5.39 | CC50 at 120 h [1]: > 200 µM

C[C@H](NC(=O)C(c1cccnc1)N(C(=O)c1ccno1)c1ccc(C2CCCCC2)cc1)c1ccccc1 (some centres undefined)
CC50 at 120 h [1]: 17.5 µM

C[C@H](NC(=O)C(c1cccnc1)N(C(=O)c1ccco1)c1ccc(-c2ccccn2)cc1)c1ccccc1 (some centres undefined)
CC50 at 120 h [1]: 236 µM

O=C(NC1CCCCC1)C(c1cccnc1)N(C(=O)c1ccco1)c1ccc(-c2ccccc2)cc1 (centres undefined)
CC50 at 120 h [1]: 53.5 µM

O=C(NC1CC1)C(c1cccnc1)N(C(=O)c1ccco1)c1ccc(-c2ccccc2)cc1 (centres undefined)
pIC50 [2]: 4.92

C[C@H](NC(=O)C(c1cccnc1)N(C(=O)c1ccco1)c1ccc(C2CCCCC2)cc1)c1ccccc1 (some centres undefined)
CC50 at 120 h [1]: 9.61 µM

Cc1ccc(S(=O)(=O)CNC(=O)C(c2cccnc2)N(C(=O)c2ccco2)c2ccc(C(C)(C)C)cc2)cc1 (centres undefined)
pIC50 [2]: < 4.70

O=C(NCCCc1ccccc1)C(c1cccnc1)N(C(=O)c1ccco1)c1ccc(-c2ccccc2)cc1 (centres undefined)
CC50 at 120 h [1]: > 200 µM | pEC50 (SARS-CoV-2): 5.69 | selectivity ratio [12]: > 98

CC(C)(C)c1ccc(N(C(=O)c2ccco2)C(C(=O)NC2CCCCC2)c2cccnc2)cc1 (centres undefined)
pIC50 [2]: 5.62 | CC50 at 120 h [1]: 18.2 µM

C[C@H](NC(=O)C(c1cccnc1)N(C(=O)c1ccco1)c1ccc(-c2ccco2)cc1)c1ccccc1 (some centres undefined)
CC50 at 120 h [1]: 56.4 µM

C[C@H](NC(=O)C(c1cccnc1)N(C(=O)c1ccco1)c1ccc(-c2ccccc2)cc1)c1ccccc1 (some centres undefined)
pIC50 [2]: 6.18 | CC50 at 120 h [1]: > 200 µM | pEC50 (SARS-CoV-2): 5.79

C[C@H](NC(=O)C(c1cccnc1)N(C(=O)c1ccco1)c1ccc(-n2cccc2)cc1)c1ccccc1 (some centres undefined)
CC50 at 120 h [1]: > 200 µM | pEC50 (SARS-CoV-2): 5.76 | selectivity ratio [12]: > 116

Cc1cccc(C)c1NC(=O)C(c1cccnc1)N(C(=O)c1ccco1)c1ccc(C(C)(C)C)cc1 (centres undefined)
pIC50 [2]: < 4.70

C[C@H](NC(=O)C(c1cccnc1)N(C(=O)c1cnco1)c1ccc(-c2ccccc2)cc1)c1ccccc1 (some centres undefined)
CC50 at 120 h [1]: 67 µM

C[C@H](NC(=O)[C@H](c1cccnc1)N(C(=O)c1ccco1)c1ccc(-c2ccccc2)cc1)c1ccccc1
pIC50 [2]: < 4.70

CC(C)(C)c1ccc(N(C(=O)c2ccco2)C(C(=O)NC2CCCC2)c2cccnc2)cc1 (centres undefined)
CC50 at 120 h [1]: 101 µM

CC(C)(C)c1ccc(N(C(=O)c2ccco2)C(C(=O)NC2CC2)c2cccnc2)cc1 (centres undefined)
CC50 at 120 h [1]: 52.8 µM

CC(C)(C)CC(C)(C)NC(=O)C(c1cccnc1)N(C(=O)c1ccco1)c1ccc(-c2ccccc2)cc1 (centres undefined)
pIC50 [2]: 5.67 | CC50 at 120 h [1]: 148 µM

C[C@H](NC(=O)C(c1cccnc1)N(C(=O)c1ccno1)c1ccc(-c2ccccc2)cc1)c1ccccc1 (some centres undefined)
CC50 at 120 h [1]: > 200 µM

C[C@H](NC(=O)C(c1cccnc1)N(C(=O)c1ccco1)c1ccc([Si](C)(C)C)cc1)c1ccccc1 (some centres undefined)
CC50 at 120 h [1]: 19.4 µM

C[C@H](NC(=O)C(c1cnccn1)N(C(=O)c1c[nH]cn1)c1ccc(-c2ccccc2)cc1)c1ccccc1 (some centres undefined)
CC50 at 120 h [1]: 148 µM | pEC50 (SARS-CoV-2): 5.34 | selectivity ratio [12]: 32.6

O=C(NCC(c1ccccc1)c1ccccc1)C(c1cccnc1)N(C(=O)c1ccco1)c1ccc(-c2ccccc2)cc1 (centres undefined)
CC50 at 120 h [1]: > 200 µM

C[C@H](NC(=O)[C@@H](c1cccnc1)N(C(=O)c1ccco1)c1ccc(-c2ccccc2)cc1)c1ccccc1
pIC50 [2]: 6.70 | CC50 at 120 h [1]: > 100 µM | pIC50 [13]: 6.57 | pIC50 [14]: < 4.22 | pIC50 [15]: 5.22 | pIC50 (Procathepsin L [16]): 4.98 | pKd [17]: 5.03

CC(C)(C)CC(C)(C)NC(=O)C(c1cccnc1)N(C(=O)c1ccco1)c1ccc(C(C)(C)C)cc1 (centres undefined)
pIC50 [2]: < 4.70

C[C@H](NC(=O)C(c1cnccn1)N(C(=O)c1ccco1)c1ccc(-c2ccccc2)cc1)c1ccccc1 (some centres undefined)
CC50 at 120 h [1]: > 200 µM | pEC50 (SARS-CoV-2): 6.09 | selectivity ratio [12]: > 244

C[C@H](NC(=O)C(c1cccnc1)N(C(=O)c1c[nH]cn1)c1ccc(-c2ccccc2)cc1)c1ccccc1 (some centres undefined)
CC50 at 120 h [1]: 129 µM | pEC50 (SARS-CoV-2): 4.88 | selectivity ratio [12]: 9.9
